Data as given in ChEMBL document CHEMBL4342528, “Discovery of a First-in-Class Protein Arginine Methyltransferase 6 (PRMT6) Covalent Inhibitor” (J Med Chem, 2020).
The source made the active and inactive calls. The rule behind the calls is not given here.

Tests used:
[1] = target: T1, Protein arginine N-methyltransferase 6 (Homo sapiens, UniProt Q96LA8); test: Covalent binding affinity to human PRMT6 assessed as covalent adduct. formation at 300 uM pre-incubated for 1 hr by mass spectrometry
How it was run: (§1)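 PRMT protein at 15 μM was incubated 1 h at room temperature with a 20-fold molar excess of inhibitor (300 μM). The reaction was quenched with 0.1% aqueous TFA, separated by HPLC (5–95% acetonitrile in water) and analysed by ESI time-of-flight LC/MS for protein–ligand adduct mass.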
Target sequence in this assay (Q96LA8 whole entry, looked up): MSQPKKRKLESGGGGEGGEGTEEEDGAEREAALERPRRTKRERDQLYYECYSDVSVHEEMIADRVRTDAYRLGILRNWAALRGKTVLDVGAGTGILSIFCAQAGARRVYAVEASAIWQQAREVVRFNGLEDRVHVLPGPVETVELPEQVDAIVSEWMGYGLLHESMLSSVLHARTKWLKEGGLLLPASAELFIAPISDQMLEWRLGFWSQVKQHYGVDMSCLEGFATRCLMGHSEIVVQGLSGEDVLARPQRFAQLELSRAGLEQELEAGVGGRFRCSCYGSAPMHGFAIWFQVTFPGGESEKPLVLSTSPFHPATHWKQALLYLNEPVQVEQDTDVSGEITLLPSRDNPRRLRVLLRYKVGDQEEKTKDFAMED

[2] = target: T2, Protein arginine N-methyltransferase 1 (Homo sapiens, UniProt Q99873); test: Covalent binding affinity to human PRMT1 assessed as covalent adduct. formation at 300 uM pre-incubated for 1 hr by mass spectrometry; how it was run: as §1
Target sequence in this assay (Q99873 whole entry, looked up): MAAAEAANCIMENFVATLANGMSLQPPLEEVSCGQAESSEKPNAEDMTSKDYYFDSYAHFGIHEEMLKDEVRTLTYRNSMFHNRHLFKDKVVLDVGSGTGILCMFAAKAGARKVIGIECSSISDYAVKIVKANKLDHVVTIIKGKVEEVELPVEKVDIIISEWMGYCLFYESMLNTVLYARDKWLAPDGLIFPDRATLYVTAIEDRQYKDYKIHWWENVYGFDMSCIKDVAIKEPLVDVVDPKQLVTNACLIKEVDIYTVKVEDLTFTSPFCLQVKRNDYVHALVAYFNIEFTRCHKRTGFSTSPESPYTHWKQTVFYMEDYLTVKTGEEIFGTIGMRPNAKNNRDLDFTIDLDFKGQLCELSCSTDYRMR

[3] = target: T3, Protein arginine N-methyltransferase 3 (Homo sapiens, UniProt O60678); test: Covalent binding affinity to human PRMT3 assessed as covalent adduct. formation at 300 uM pre-incubated for 1 hr by mass spectrometry; how it was run: as §1
T3 sequence (O60678 2-531 limits assumed): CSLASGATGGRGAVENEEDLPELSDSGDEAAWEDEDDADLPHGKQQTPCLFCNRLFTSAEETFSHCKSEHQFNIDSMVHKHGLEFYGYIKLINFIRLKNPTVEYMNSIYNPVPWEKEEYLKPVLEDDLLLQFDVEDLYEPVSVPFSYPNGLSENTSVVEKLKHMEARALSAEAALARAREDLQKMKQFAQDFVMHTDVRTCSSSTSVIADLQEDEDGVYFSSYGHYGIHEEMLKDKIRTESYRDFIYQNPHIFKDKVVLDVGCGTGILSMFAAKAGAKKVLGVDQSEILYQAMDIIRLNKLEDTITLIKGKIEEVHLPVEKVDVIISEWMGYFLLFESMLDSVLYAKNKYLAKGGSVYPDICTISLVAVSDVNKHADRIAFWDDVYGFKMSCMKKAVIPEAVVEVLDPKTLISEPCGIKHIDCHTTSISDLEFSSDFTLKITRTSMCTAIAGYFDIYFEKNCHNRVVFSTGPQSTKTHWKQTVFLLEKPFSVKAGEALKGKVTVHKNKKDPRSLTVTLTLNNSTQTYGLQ

[4] = target: T4, Protein arginine N-methyltransferase 8 (Homo sapiens, UniProt Q9NR22); test: Covalent binding affinity to human PRMT8 assessed as covalent adduct. formation at 300 uM pre-incubated for 1 hr by mass spectrometry; how it was run: as §1
Target sequence in this assay (Q9NR22 2-394 limits assumed): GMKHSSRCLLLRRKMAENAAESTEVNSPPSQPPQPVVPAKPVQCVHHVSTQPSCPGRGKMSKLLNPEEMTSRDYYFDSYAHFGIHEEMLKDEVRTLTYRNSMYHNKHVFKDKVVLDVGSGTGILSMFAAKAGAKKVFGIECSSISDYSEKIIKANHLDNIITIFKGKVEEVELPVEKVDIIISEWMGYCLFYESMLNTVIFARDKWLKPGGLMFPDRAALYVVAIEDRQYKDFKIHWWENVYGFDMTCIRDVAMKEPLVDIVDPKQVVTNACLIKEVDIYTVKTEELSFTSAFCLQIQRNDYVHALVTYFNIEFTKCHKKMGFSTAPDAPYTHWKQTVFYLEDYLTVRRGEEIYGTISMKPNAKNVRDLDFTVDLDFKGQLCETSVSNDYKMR

[5] = target: T5, Histone-arginine methyltransferase CARM1 (Homo sapiens, UniProt Q86X55); test: Inhibition of human PRMT4 using [3H]SAM as donor and [3H]methylated biotin-labeled peptide as substrate by scintillation proximity assay
T5 sequence (Q86X55 whole entry): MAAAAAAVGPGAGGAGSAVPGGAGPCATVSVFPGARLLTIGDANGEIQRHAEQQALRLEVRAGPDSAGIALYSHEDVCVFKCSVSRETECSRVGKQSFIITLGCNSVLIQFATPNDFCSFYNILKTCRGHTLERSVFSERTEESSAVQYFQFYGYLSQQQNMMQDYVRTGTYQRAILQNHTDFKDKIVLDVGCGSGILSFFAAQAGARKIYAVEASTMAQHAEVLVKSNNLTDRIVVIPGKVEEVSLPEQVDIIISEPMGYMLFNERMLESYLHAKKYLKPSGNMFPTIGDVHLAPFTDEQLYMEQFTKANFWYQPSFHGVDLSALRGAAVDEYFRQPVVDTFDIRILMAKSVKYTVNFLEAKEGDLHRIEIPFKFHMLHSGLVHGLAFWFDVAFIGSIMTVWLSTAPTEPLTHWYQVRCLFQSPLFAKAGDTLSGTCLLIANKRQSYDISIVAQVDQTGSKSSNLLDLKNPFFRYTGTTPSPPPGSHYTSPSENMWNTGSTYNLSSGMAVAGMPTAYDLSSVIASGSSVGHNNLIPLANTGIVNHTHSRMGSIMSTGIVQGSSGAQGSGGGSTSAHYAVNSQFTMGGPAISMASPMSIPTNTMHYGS
How it was run: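 Compound titrated into the reaction; 1 h enzyme–compound preincubation stated for PRMT6. Methylated peptide captured on streptavidin/scintillant-coated plates and counted (cpm). IC50 from concentration–response, triplicate, mean ± SD.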

[6] = target: T4, Protein arginine N-methyltransferase 8; test: Inhibition of human PRMT8 using [3H]SAM as donor and [3H]methylated biotin-labeled peptide as substrate by scintillation proximity assay
How it was run: (§2)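 Radiometric SPA: ³H-methyl transfer from ³H-SAM to biotin-labeled peptide, captured on streptavidin/scintillant-coated plate, counts per minute read; substrate and cofactor each at their Km for the enzyme; compound titrated; IC50 from triplicate determinations, mean ± SD.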
Target sequence in this assay (Q9NR22 whole entry): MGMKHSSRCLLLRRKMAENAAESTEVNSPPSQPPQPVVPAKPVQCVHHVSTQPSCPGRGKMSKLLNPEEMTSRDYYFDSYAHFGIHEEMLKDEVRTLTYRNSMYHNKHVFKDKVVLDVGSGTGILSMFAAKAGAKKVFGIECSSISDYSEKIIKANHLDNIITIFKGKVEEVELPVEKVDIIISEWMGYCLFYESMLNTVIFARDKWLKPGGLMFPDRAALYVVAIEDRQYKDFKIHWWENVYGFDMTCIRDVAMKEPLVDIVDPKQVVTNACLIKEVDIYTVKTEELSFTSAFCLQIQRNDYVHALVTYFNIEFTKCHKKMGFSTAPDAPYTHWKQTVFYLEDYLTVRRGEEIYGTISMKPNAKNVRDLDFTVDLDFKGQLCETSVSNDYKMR

[7] = organism: Homo sapiens; test: Selectivity index, ratio of IC50 for human PRMT3 to IC50 for human PRMT6
[8] = organism: Homo sapiens; test: Selectivity index, ratio of IC50 for human PRMT8 to IC50 for human PRMT6; how it was run: as §2
[9] = target: T1, Protein arginine N-methyltransferase 6; test: Inhibition of Flag-tagged PRMT6 (unknown origin) expressed in HEK293 cells incubated for 20 hrs assessed as reduction in H3R2me2a levels; assay type: cell-based
[10] = target: T2, Protein arginine N-methyltransferase 1; test: Inhibition of PRMT1 in human MCF7 cells assessed as reduction in H4R3me2a levels incubated for 2 days by fluorescence based assay; assay type: cell-based
How it was run: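 MCF7 cells with endogenous PRMT1 were treated with compound for 2 days, with MS023 (1 μM) as positive control. The H4R3me2a fluorescence signal was normalized to H4 and fitted nonlinearly to give IC50.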

[11] = target: T3, Protein arginine N-methyltransferase 3; test: Inhibition of PRMT3 (unknown origin) expressed in HEK293T cells were co-transfected with GFP-tagged histone H4 peptide assessed as reduction in H4R3 arginine asymmetric dimethylation at 0.2 to 20 uM incubated for 20 hrs; assay type: cell-based
[12] = tested on: MCF7; test: Toxicity in human MCF7 cells assessed as reduction in cell viability up to 20 uM incubated for 3 days by CCK8 assay; assay type: cell-based; conditions: mcf7, 72 h
How it was run: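 Cells seeded 1×10^4 per well in triplicate, treated after 24 h with serial dilutions from 20 μM for 3 days; CCK-8 (WST-8) added, 4 h at 37 °C, absorbance at 450 nm; mean ± SD of three replicate experiments.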

[13] = target: Histone-lysine N-methyltransferase SETDB1 (Homo sapiens) (UniProt Q15047); test: Inhibition of SETDB1 (unknown origin) assessed as reduction in incorporation of [3H]-labeled methyl group into biotinylated substrate using [3H-SAM] at 10 uM incubated for 1 hr by scintillation proximity assay
How it was run: (§3)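 Panel of 33 methyltransferases (22 PKMTs, 3 DNMTs, 8 PRMTs), each tested at 10 and 50 μM compound. Activity was read as ³H-methyl transfer from ³H-SAM in a radiometric assay done as previously described.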

[14] = target: Histone-lysine N-methyltransferase SETD7 (Homo sapiens) (UniProt Q8WTS6); test: Inhibition of SETD7 (unknown origin) assessed as reduction in incorporation of [3H]-labeled methyl group into biotinylated substrate using [3H-SAM] at 10 uM incubated for 1 hr by scintillation proximity assay; how it was run: as §3
Histone-lysine N-methyltransferase SETD7 (Homo sapiens), sequence (Q8WTS6 whole entry): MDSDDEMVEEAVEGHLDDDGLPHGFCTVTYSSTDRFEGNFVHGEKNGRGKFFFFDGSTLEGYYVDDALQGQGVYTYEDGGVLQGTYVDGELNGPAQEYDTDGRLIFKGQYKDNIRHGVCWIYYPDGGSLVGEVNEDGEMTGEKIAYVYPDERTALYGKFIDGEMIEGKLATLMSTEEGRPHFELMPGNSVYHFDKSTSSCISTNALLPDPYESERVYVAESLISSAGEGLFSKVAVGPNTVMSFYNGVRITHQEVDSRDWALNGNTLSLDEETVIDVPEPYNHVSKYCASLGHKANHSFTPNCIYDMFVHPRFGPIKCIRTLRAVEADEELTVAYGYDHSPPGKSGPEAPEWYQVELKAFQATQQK

[15] = target: Histone-lysine N-methyltransferase KMT5B (Homo sapiens) (UniProt Q4FZB7); test: Inhibition of SUV420H1 (unknown origin) assessed as reduction in incorporation of [3H]-labeled methyl group into biotinylated substrate using [3H-SAM] at 10 uM incubated for 1 hr by scintillation proximity assay
Histone-lysine N-methyltransferase KMT5B (Homo sapiens), sequence (Q4FZB7 whole entry, looked up): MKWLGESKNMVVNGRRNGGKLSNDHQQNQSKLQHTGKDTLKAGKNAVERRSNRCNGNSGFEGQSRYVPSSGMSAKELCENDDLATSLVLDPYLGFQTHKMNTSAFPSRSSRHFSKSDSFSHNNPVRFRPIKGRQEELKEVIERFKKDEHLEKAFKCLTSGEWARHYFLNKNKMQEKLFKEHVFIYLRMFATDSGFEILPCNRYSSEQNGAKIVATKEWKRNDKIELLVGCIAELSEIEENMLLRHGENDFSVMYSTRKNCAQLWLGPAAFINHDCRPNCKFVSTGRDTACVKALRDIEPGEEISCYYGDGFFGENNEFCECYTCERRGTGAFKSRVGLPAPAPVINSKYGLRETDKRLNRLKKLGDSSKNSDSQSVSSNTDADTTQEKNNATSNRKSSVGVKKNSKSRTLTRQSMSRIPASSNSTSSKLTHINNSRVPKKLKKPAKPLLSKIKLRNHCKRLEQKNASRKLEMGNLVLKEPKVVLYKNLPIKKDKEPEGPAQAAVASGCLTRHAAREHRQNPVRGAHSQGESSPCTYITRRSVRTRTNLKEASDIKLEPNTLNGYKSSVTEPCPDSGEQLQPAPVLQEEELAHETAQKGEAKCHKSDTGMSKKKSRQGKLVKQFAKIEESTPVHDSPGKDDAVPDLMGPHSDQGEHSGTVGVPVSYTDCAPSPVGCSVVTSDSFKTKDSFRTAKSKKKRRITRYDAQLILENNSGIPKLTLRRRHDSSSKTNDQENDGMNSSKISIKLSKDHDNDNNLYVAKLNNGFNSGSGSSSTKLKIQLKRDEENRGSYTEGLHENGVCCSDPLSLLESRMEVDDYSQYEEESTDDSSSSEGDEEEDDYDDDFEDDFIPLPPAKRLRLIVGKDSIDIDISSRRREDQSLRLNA

[16] = target: N-lysine methyltransferase SMYD2 (Homo sapiens) (UniProt Q9NRG4); test: Inhibition of SMYD2 (unknown origin) assessed as reduction in incorporation of [3H]-labeled methyl group into biotinylated substrate using [3H-SAM] at 10 uM incubated for 1 hr by scintillation proximity assay; how it was run: as §3
N-lysine methyltransferase SMYD2 (Homo sapiens), sequence (Q9NRG4 whole entry): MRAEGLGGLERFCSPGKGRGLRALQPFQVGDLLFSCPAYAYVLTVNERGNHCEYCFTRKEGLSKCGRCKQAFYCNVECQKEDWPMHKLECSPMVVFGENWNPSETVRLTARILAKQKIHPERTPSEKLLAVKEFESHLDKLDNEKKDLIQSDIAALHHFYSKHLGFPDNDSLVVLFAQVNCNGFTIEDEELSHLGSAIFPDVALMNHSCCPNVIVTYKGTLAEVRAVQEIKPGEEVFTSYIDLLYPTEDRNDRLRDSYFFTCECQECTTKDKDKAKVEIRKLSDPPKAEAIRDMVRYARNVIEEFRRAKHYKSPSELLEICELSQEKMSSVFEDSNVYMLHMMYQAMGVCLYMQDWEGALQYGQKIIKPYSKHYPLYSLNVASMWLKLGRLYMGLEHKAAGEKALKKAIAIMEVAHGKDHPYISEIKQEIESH

[17] = target: DNMT3B-DNMT3L complex (Homo sapiens) (UniProt Q9UBC3+Q9UJW3); test: Inhibition of DNMT3B/3L (unknown origin) at 10 uM using un-biotinylated Poly(2'-deoxyinosinic-2'-deoxycytidylic acid) substrate using [3H-SAM] incubated for 1 hr by scintillation proximity assay; assay type: protein-complex assay; how it was run: as §3
DNMT3B-DNMT3L complex (Homo sapiens), sequence (Q9UJW3 whole entry, looked up, other chains not shown): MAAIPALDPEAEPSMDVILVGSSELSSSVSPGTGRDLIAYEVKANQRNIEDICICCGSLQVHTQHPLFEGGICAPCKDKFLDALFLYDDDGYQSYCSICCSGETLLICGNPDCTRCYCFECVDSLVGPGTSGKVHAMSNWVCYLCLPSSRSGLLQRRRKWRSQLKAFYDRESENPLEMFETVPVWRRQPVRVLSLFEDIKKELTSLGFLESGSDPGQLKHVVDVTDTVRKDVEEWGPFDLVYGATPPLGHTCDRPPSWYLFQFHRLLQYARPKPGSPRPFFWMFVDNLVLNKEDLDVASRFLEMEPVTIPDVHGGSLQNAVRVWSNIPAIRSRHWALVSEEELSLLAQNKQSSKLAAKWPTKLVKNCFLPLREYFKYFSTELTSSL

[18] = target: Histone-lysine N-methyltransferase, H3 lysine-36 specific (Homo sapiens) (UniProt Q96L73); test: Inhibition of NSD1 (unknown origin) at 10 uM using [3H-SAM] and nucleosome as substrate incubated for 1 hr by scintillation proximity assay; how it was run: as §3
[19] = target: Histone-lysine N-methyltransferase SETD7 (Homo sapiens) (UniProt Q8WTS6); test: Inhibition of SETD7 (unknown origin) at 50 uM assessed as reduction in incorporation of [3H]-labeled methyl group into biotinylated substrate using [3H-SAM] at 50 uM incubated for 1 hr by scintillation proximity assay relative to control; how it was run: as §3

SMILES: C=CC(=O)Nc1cccc(-c2c[nH]cc2CN(C)CCN)c1
- Activity [1]: Active
- Activity [2]: inactive
- Activity [3]: inactive
- Activity [4]: inactive
- IC50 [5]: 480 nM
- IC50 [6]: 110 nM
- Ratio IC50 [7]: 167
- Ratio IC50 [8]: 6
- IC50 [9]: 1300 nM
- inhibition [9]: Dose-dependent effect
- IC50 [10]: 5600 nM
- inhibition [10]: Dose-dependent effect
- inhibition [11]: inactive
- Activity [12]: Non-Toxic
- inhibition [13]: inactive
- inhibition [14]: inactive
- inhibition [15]: inactive
- inhibition [16]: inactive
- inhibition [17]: inactive
- inhibition [18]: inactive
- inhibition [19]: > 50%
